Experimental data as given in article PMC2661818 (Psychopharmacology, 2008).
Structures can show the parent of a compound that is named as a salt. Where two headings read alike, the source gives them in different places.

How the values were obtained:
[1] = test system: rats trained to discriminate 10 mg/kg cocaine, IP from saline; type: in vivo, Sprague—Dawley rats; details: for Maximal cocaine responding: SEM in parentheses; for Maximal levels of cocaine responding: in each/all rearing groups (BMS, AFR, LMS)
How it was run: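 Adult Sprague–Dawley rats (6 per rearing condition per sex) from BMS, LMS or AFR rearing, trained at 10 mg/kg IP (15-min pretreatment) vs saline. Tests: 10 consecutive responses on either manipulandum gave a pellet. Novel training-drug doses (0.56–18 mg/kg) in random order; pretreatment 1–120 min. Group mean % drug responding: ≥80% full, ≤20% saline-like. Rates as % of vehicle.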

[2] = test system: rats discriminating cocaine injections; details: cited from earlier work; for Cocaine-like responding (partial): ref Witkin et al. 1991; for Substitution for the cocaine cue: reduced training dose (3.0 mg/kg cocaine), ref Terry et al. 1994
[3] = Plasma cocaine assessment by LC/MS/MS; type: in vivo, Sprague—Dawley rats; details: males, 10 mg/kg IP
[4] = test system: c-Fos; assay: Cocaine-induced c-Fos expression; type: in vivo, Sprague—Dawley rats; details: 10 mg/kg IP, 14 days
[5] = test system: rats; details: ref Moffett et al. (2006a), cited from earlier work
[6] = rat, IP injection, cited from earlier work
[7] = females, all rearing conditions

Question: Which “Doses producing more cocaine-like responding” value ([1]; females, AFR) does the source give for Fc1ccc(C(OCCN2CCN(CCCc3ccccc3)CC2)c2ccc(F)cc2)cc1 [GBR12909, GBR12909 bismesylate hydrate] here?
Answer: 5.6 to 18 mg/kg

Question: What about the Maximal cocaine responding ([1]; females, AFR) of the same molecule?
Answer: 80.28%

Question: And the Maximal cocaine responding ([1]; females, BMS)?
Answer: 99.64%

Question: And the “Doses producing more partial responding” value ([1]; females, LMS)?
Answer: 3.2 to 10 mg/kg

Question: And the Maximal cocaine responding ([1]; females, LMS)?
Answer: 83.39%

Question: What about the “Effect on rate of responding” value [1, 7] of the same molecule?
Answer: dose dependently decreased

Question: What about the Generalization profile ([1]; males, AFR, two lowest doses (1.0–3.2 mg/kg)) of the same molecule?
Answer: partial cocaine responding

Question: And the Generalization profile ([1]; males, BMS and LMS, two lowest doses (1.0–3.2 mg/kg))?
Answer: saline responding

Question: What about the “Effect on rate of responding” value ([1]; males, all rearing conditions) of the same molecule?
Answer: dose dependently decreased rate of responding

Question: With Oc1cc2c(cc1O)C(c1ccccc1)CNCC2 (stereo not shown) [SKF38393, SKF38393 hydrobromide] as the molecule, how does the “Effect on rate of responding” value [1, 7] read?
Answer: dose dependently decreased

Question: What about the “Maximal levels of cocaine responding” value ([1]; females) of the same molecule?
Answer: approximately 50%

Question: And the Generalization profile ([1]; males, AFR and LMS, 18 mg/kg)?
Answer: partial generalization

Question: What about the Maximal cocaine responding ([1]; males, AFR) of the same molecule?
Answer: 81.41%

Question: And the “Rates of responding (disrupted)” value ([1]; males, BMS and AFR groups, 32 mg/kg)?
Answer: < 0.20 mean responses per second

Question: And the Maximal cocaine responding ([1]; males, BMS)?
Answer: 95.68%

Question: And the Maximal cocaine responding ([1]; males, LMS)?
Answer: 83.52%

Question: What about the “Effect on rate of responding” value ([1]; males, all rearing conditions) of the same molecule?
Answer: dose-dependent decreases in rates

Question: And the Generalization profile ([1]; males, all rearing conditions, 10 mg/kg)?
Answer: partial generalization

Question: And the “Cocaine-like responding (partial)” value ([2]; 10 mg/kg cocaine training dose)?
Answer: 20–80%

Question: What about the “Substitution for the cocaine cue” value [2] of the same molecule?
Answer: substitute fully

Question: With COC(=O)[C@H]1[C@@H](OC(=O)c2ccccc2)C[C@@H]2CC[C@H]1N2C [cocaine, Cocaine hydrochloride] as the molecule, how does the “Effect on rate of responding” value [1, 7] read?
Answer: dose dependently decreased rate of responding

Question: What about the “Effect on rate of responding” value ([1]; males, all rearing conditions) of the same molecule?
Answer: did not have an effect on rate of responding

Question: And the “Cocaine-appropriate responding as a function of dose” value ([1]; novel doses 0.56–18 mg/kg, all groups)?
Answer: dose-dependent increases in cocaine-appropriate responding

Question: What about the “Plasma cocaine levels, effect of time” value [3] of the same molecule?
Answer: decreasing from 15 to 60 min

Question: What about the “Fos-IR, cocaine- vs saline-treated” value ([4]; AFR females, NAcc Core and central CPu) of the same molecule?
Answer: significantly greater Fos-IR

Question: And the “c-Fos expression, cocaine- vs saline-treated” value ([4]; AFR males, central and dorsomedial CPu)?
Answer: trend for significantly greater c-Fos expression

Question: What about the “c-Fos expression, cocaine- vs saline-treated” value ([4]; BMS males and females, any brain region examined) of the same molecule?
Answer: never statistically significant differences

Question: And the “c-Fos, cocaine- vs saline-treated” value ([4]; LMS males, ICjM)?
Answer: showed significance

Question: What about the Self-administration ([5]; BMS rats) of the same molecule?
Answer: did not self administer cocaine above saline levels at any dose tested

Question: And the “Dose at which self-administration was acquired” value ([5]; LMS rats)?
Answer: 0.0625 mg/kg/infusion

Question: And the “Time to peak plasma” value ([6]; ref Misra et al. 1974)?
Answer: 4 h

Question: And the “Elimination half-life (t1/2)” value ([6]; ref Nayak et al. 1976)?
Answer: 48 to 60 min

Question: Which results are given for CCCN1CCC[C@@H]2Cc3n[nH]cc3C[C@H]21 [quinpirole, quinpirole hydrochloride]?
Answer: Generalization profile ([1]; females, all groups, doses of 0.061–0.18 mg/kg): intermediate levels of responding; Effect on rate of responding [1, 7]: dose dependently decreased; Maximal levels of cocaine responding ([1]; females): ~80%; Generalization profile ([1]; males, LMS, all doses except 0.125 mg/kg): only partial generalization; Effect on rate of responding ([1]; males, all rearing conditions): dose dependently decreased the number of responses; Generalization to the cocaine cue ([2]; 10 mg/kg cocaine training dose, ref Barrett and Appel 1989, Callahan et al. 1991, Callahan and Cunningham 1993): full generalization; Cocaine-like responding (partial) ([2]; 10 mg/kg cocaine training dose): 20–80%; Substitution for the cocaine cue [2]: substitute fully
